ChEMBL document CHEMBL5344428, “Discovery, Crystallographic Studies, and Mechanistic Investigations of Novel Phenylalanine Derivatives Bearing a Quinazolin-4-one Scaffold as Potent HIV Capsid Modulators” (J Med Chem, 2023)

Tests used:
[1] = Selectivity ratio of EC50 for antiviral activity against HIV1 IIIB infected in human MT4 cells to EC50 for antiviral activity against HIV2 ROD infected in human MT4 cells; format: toxicity, cell-based
How it was run: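 Ratio is EC50 against HIV-1 IIIB divided by EC50 against HIV-2 ROD. Both EC50 values come from MTT-read protection of infected MT-4 cells.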

[2] = Selectivity index, ratio of CC50 for cytotoxicity against human MT4 cells to EC50 for antiviral activity against HIV2 ROD infected in human MT4 cells; format: toxicity, cell-based; conditions: read-out: Ratio CC50/EC50
How it was run: (§1)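 SI is CC50 divided by EC50. CC50 comes from MTT viability of uninfected MT-4 cells. EC50 comes from MTT-read protection of MT-4 cells infected with HIV-1 IIIB or HIV-2 ROD. Each value was run in at least triplicate.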

[3] = Selectivity index, ratio of CC50 for cytotoxicity against human MT4 cells to EC50 for antiviral activity against HIV1 IIIB infected in human MT4 cells; format: toxicity, cell-based; conditions: read-out: Ratio CC50/EC50; how it was run: as §1
[4] = Cytotoxicity against human MT4 cells assessed as reduction in cell viability incubated for 5 days by MTT assay; format: toxicity, cell-based; conditions: MT4 cells, time 5 day
How it was run: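 Uninfected MT-4 cells were exposed to compound, and viability was read by the MTT method. […] Each value was run in at least triplicate and averaged from at least three independent experiments.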

[5] = test system: Human immunodeficiency virus 1; assay: Antiviral activity against HIV1 IIIB infected in human MT4 cells assessed as reduction in virus induced cytopathic effect measured after 5 days by MTT assay; format: functional, organism-based; conditions: Human immunodeficiency virus 1, IIIB, MT4, 120 h
How it was run: (§2)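 MT-4 cells were infected with HIV-1 IIIB or HIV-2 ROD, and cell viability was read by MTT. […] Each value was run in at least triplicate and averaged from at least three independent experiments.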

[6] = test system: Human immunodeficiency virus 2; assay: Antiviral activity against HIV2 ROD infected in human MT4 cells assessed as reduction in virus induced cytopathic effect measured after 5 days by MTT assay; format: functional, organism-based; conditions: Human immunodeficiency virus 2, ROD, MT4, 120 h; how it was run: as §2

For `COc1ccc(N(C)C(=O)[C@H](Cc2ccccc2)NC(=O)CN2CCN(C(=O)Cc3c[nH]c4ccc(OC)cc34)CC2=O)cc1`, the “Ratio EC50” value [1] was 0.86, the selectivity ratio [2] was 6.15 and the selectivity ratio [3] was 7.15. The CC50 at 120 h [4] was 104 µM, the EC50 [5] was 14.6 µM and the EC50 [6] was 16.9 µM.

With `COc1ccc(N(C)C(=O)[C@H](Cc2ccccc2)NC(=O)Cn2ccc(NC(=O)c3ccccc3)cc2=O)cc1` the “Ratio EC50” value [1] was 3.46, the selectivity ratio [2] was 17.8 and the selectivity ratio [3] was 5.15. The CC50 at 120 h [4] was 86.5 µM, the EC50 [5] was 16.8 µM and the EC50 [6] was 4.86 µM.

With `COc1ccc(N(C)C(=O)[C@H](Cc2cc(F)cc(F)c2)NC(=O)CN(Cc2ccc(F)cc2)C(=O)Cc2ccc(B3OC(C)(C)C(C)(C)O3)cc2)cc1` the “Ratio EC50” value [1] was 0.89, the selectivity ratio [2] was 5 and the selectivity ratio [3] was 6. For the same compound, the CC50 at 120 h [4] was 65.4 µM, the EC50 [5] was 11.7 µM and the EC50 [6] was 13.2 µM.

With `COc1ccc(N(C)C(=O)[C@H](Cc2ccccc2)NC(=O)CN2CCN(C(=O)Cc3c[nH]c4ccccc34)CC2=O)cc1` the “Ratio EC50” value [1] was 3.06, the selectivity ratio [2] was 23 and the selectivity ratio [3] was 7.51. For the same compound, the CC50 at 120 h [4] was 112 µM, the EC50 [5] was 15 µM and the EC50 [6] was 4.89 µM.

For `COc1ccc(N(C)C(=O)[C@H](Cc2ccccc2)NC(=O)Cn2ccc(NC(=O)c3ccc(C#N)cc3)cc2=O)cc1`, the “Ratio EC50” value [1] was 0.94, the selectivity ratio [2] was 7.69 and the selectivity ratio [3] was 8.18. For the same compound, the CC50 at 120 h [4] was 137 µM, the EC50 [5] was 16.8 µM and the EC50 [6] was 17.8 µM.

For `COC(=O)CSc1nnc([C@H](Cc2ccccc2)NC(=O)Cc2c(C)[nH]c3ccccc23)n1-c1ccc(OC)cc1`, the “Ratio EC50” value [1] was 0.46, the selectivity ratio [2] was 12 and the selectivity ratio [3] was 27. It also gave a CC50 at 120 h [4] of 82.3 µM, an EC50 [5] of 3.01 µM and an EC50 [6] of 6.59 µM.

For `COc1ccc(N(C)C(=O)[C@H](Cc2ccccc2)NC(=O)Cn2ccc(NC(=O)c3cccc(F)c3)cc2=O)cc1`, the “Ratio EC50” value [1] was 2.87, the selectivity ratio [2] was 9.36 and the selectivity ratio [3] was 3.26. For the same compound, the CC50 at 120 h [4] was 61.6 µM, the EC50 [5] was 18.9 µM and the EC50 [6] was 6.59 µM.

With `COc1ccc(N(C)C(=O)[C@H](Cc2ccccc2)NC(=O)Cn2ccc(N)cc2=O)cc1` the “Ratio EC50” value [1] was 1.47, the selectivity ratio [2] was 13.2 and the selectivity ratio [3] was 8.98. The CC50 at 120 h [4] was 261 µM, the EC50 [5] was 29.1 µM and the EC50 [6] was 19.7 µM.

With `COc1ccc(N(C)C(=O)[C@H](Cc2cc(F)cc(F)c2)NC(=O)Cn2ccc(N)cc2=O)cc1` the “Ratio EC50” value [1] was 0.34, the selectivity ratio [2] was over 17.1 and the selectivity ratio [3] was over 49.6. For the same compound, the CC50 at 120 h [4] was over 266 µM, the EC50 [5] was 5.36 µM and the EC50 [6] was 15.6 µM.

With `COc1ccc(N(C)C(=O)[C@H](Cc2cc(F)cc(F)c2)NC(=O)CN(Cc2ccc(C#N)cc2)C(=O)Cc2c[nH]c3ccc(F)cc23)cc1` the “Ratio EC50” value [1] was 2.97, the selectivity ratio [2] was 26 and the selectivity ratio [3] was 9. For the same compound, the CC50 at 120 h [4] was 148 µM, the EC50 [5] was 17.2 µM and the EC50 [6] was 5.81 µM.

With `COC(=O)CCSc1nnc([C@H](Cc2ccccc2)NC(=O)Cc2c(C)[nH]c3ccccc23)n1-c1ccc(OC)cc1` the “Ratio EC50” value [1] was 0.59, the selectivity ratio [2] was over 11 and the selectivity ratio [3] was over 19. The CC50 at 120 h [4] was over 214 µM, the EC50 [5] was 11.4 µM and the EC50 [6] was 19.2 µM.

For `COc1ccc(C(=O)Nc2ccn(CC(=O)N[C@@H](Cc3ccccc3)C(=O)N(C)c3ccc(OC)cc3)c(=O)c2)cc1`, the “Ratio EC50” value [1] was 2.78, the selectivity ratio [2] was 4.98 and the selectivity ratio [3] was 1.79. For the same compound, the CC50 at 120 h [4] was 53.1 µM, the EC50 [5] was 29.6 µM and the EC50 [6] was 10.7 µM.

In the case of `COc1ccc(N(C)C(=O)[C@H](Cc2cc(F)cc(F)c2)NC(=O)CN2CCN(C(=O)c3ccc(NC(=O)C(F)(F)F)cc3)CC2=O)cc1`, the “Ratio EC50” value [1] is reported as 0.83, the selectivity ratio [2] is reported as 9.09 and the selectivity ratio [3] is reported as 10.9. It also gave a CC50 at 120 h [4] of 150 µM, an EC50 [5] of 13.7 µM and an EC50 [6] of 16.6 µM.

With `COc1ccc(N(C)C(=O)[C@H](Cc2cc(F)cc(F)c2)NC(=O)CN(Cc2ccc(F)cc2)C(=O)Cn2nc(C(F)(F)F)c3ccccc32)cc1` the “Ratio EC50” value [1] was 0.2, the selectivity ratio [2] was 8 and the selectivity ratio [3] was 42. It also gave a CC50 at 120 h [4] of 108 µM, an EC50 [5] of 2.53 µM and an EC50 [6] of 12.9 µM.
